# Screening results: PubChem, The Scripps Research Institute Molecular Screening Center
# CHRM4 antagonist: human M4 muscarinic receptor antagonists, primary screen, CHO cells, Fluo-8 calcium fluorescence. Muscarinic acetylcholine receptor M4 (Homo sapiens), P08173. CHO-hM4 cells, ACh EC80. inhibition, % at 3 µM. 360,000 compounds, 0.73% hits;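 active means inhibition above its plate's cutoff, the mean inhibition of sample wells plus 3 SD, cut at about 27% in these data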;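 further: 0% = acetylcholine EC80 with DMSO and 100% = DMSO without agonist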
# CHRM5 antagonist: human M5 muscarinic receptor antagonists, primary screen, CHO cells, Fluo-8 calcium fluorescence; inhibition, % at 3 µM; Muscarinic acetylcholine receptor M5 (Homo sapiens), P08912; CHO-hM5 cells, ACh EC80; 360,000 compounds, 0.59% hits;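 active means inhibition above a per-plate cutoff, the mean of that plate's test compounds plus 3 SD, cut at about 27% in these data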;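 further: 0% = acetylcholine EC80 with DMSO and 100% = DMSO without agonist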
# Target sequence (P08912 whole entry, looked up): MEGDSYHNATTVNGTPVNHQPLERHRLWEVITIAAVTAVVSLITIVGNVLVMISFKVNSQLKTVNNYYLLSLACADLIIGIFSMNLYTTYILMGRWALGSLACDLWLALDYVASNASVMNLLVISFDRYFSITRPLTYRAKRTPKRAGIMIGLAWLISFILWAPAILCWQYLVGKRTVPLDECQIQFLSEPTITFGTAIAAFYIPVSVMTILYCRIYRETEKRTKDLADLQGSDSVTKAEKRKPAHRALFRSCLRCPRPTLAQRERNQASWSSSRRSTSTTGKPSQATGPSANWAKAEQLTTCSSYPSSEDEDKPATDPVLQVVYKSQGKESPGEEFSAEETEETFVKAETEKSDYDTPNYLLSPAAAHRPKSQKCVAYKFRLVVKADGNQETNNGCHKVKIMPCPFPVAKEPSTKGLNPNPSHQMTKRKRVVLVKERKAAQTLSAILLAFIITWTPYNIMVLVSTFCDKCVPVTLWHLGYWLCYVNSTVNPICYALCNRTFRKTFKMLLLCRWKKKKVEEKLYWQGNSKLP
# CHRM5 PAM: human M5 muscarinic receptor positive allosteric modulators, primary screen, CHO-K1 cells, Fluo-8 calcium fluorescence; CHO-K1 hM5, ACh EC20 PAM; 0% = ACh EC20, 100% = ACh EC100; activation, % at 3 µM; 360,000 compounds, 0.3% hits; AID 624038, 2012;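 active means activation above the run cutoff, the mean activation of all test compounds plus 3 SD, cut at about 18% in these data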
#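 Probe or stimulus: acetylcholine, EC20 level; Assay system: human M5 receptor in CHO-K1 cells; Schedule: compound preincubation 140 s before EC20 acetylcholine addition; Technique: intracellular calcium via Fluo-8 fluorescence; Dosing: single-point, 3 µM nominal; Read-out basis: percent activation from peak-over-basal fluorescence ratio, scaled EC20-to-EC100 acetylcholine; Repeats: one well per compound, no replicates.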
# CHRM4 PAM: human M4 muscarinic receptor positive allosteric modulators, primary screen, CHO-K1 cells, Fluo-8 calcium fluorescence | AID 624126, 2012 | Muscarinic acetylcholine receptor M4 (Homo sapiens), P08173 | 360,000 compounds, 0.4% hits | activation, % at 3 µM | CHO-K1 hM4/Gqi5, ACh EC20; 0% = ACh EC20, 100% = maximal ACh;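 active means activation above its plate's cutoff, the mean activation of sample wells plus 3 SD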
# CHRM4 agonist: human M4 muscarinic receptor agonists, primary screen, CHO-K1 cells, Fluo-8 calcium fluorescence; Muscarinic acetylcholine receptor M4 (Homo sapiens), P08173; CHO-K1 hM4/Gqi5; vehicle 0%, full acetylcholine response 100%; activation, % at 3 µM; 360,000 compounds, 0.14% hits; AID 624127, 2012;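 active means activation above the run mean over all test wells plus 3 SD, cut at about 32% in these data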;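 further: peak over basal fluorescence ratio per well then scaled between controls; 0% = DMSO wells and 100% = acetylcholine at EC100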
# CHRM5 agonist: human M5 muscarinic receptor agonists, primary screen, CHO-K1 cells, Fluo-8 calcium fluorescence. Muscarinic acetylcholine receptor M5 (Homo sapiens), P08912. CHO-K1 hM5 cells; 0% DMSO wells, 100% maximal acetylcholine response. activation, % at 3 µM. 360,000 compounds, 0.19% hits. AID 624037, 2012;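 active means activation above the run's mean over test compounds plus 3 SD, cut at about 23% in these data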;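 further: signal is peak over basal fluorescence ratio across the kinetic read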
# * marks the source's active call; other numbers are inactive results. Most compounds without a hit are left out; they make up all but 1.8% or so of the library.
SMILES,CHRM4 antagonist,CHRM5 antagonist,CHRM5 PAM,CHRM4 PAM,CHRM4 agonist,CHRM5 agonist
COc1cccc(NC(=S)N2CCC(c3ccc(C)cc3)C2)c1 (centres undefined),-5,3,-1,-5,2,-4
CC1CCCC(C)N1C(=O)CN1C(=O)C(C)(C)Oc2ccc(C(=O)NC3CCCCC3)cc21 (centres undefined),2,3,0,-6,6,0
CN(C)CCNc1nc(-c2ccccc2CO)c2sccc2n1,21,37*,-20,-10,1,-4
COc1ccccc1CCn1cnc(Cc2ccccc2)c1C(C)C,33*,13,-23,-15,14,-2
O=C(Nc1nccs1)C1CCN(S(=O)(=O)c2ccccc2)CC1,5,8,-5,1,5,-4
Cc1ccc(C(=O)N2CCCC(Nc3ccc(F)cc3)C2)cc1C (centres undefined),-4,-5,2,2,1,-4
CCOC(=O)Cc1csc(SCC(=O)N(CC(C)C)c2c(N)n(Cc3ccccc3)c(=O)[nH]c2=O)n1,-6,6,-3,12,0,1
COc1ccc([N+](=O)[O-])c(S(=O)(=O)c2ccccc2)n1,30*,9,8,-7,-1,10
Cc1cc(C(=O)CN2C(=O)CCC2=O)c(C)n1Cc1ccccc1,-12,-9,17,18*,4,4
NS(=O)(=O)c1ccc(NC(=O)CCC(=O)c2cccs2)cc1,-12,2,0,-4,1,-2
COc1ccccc1CCNC(=O)CCn1c(=O)oc2ccccc21,-8,-1,-3,3,0,1
CCN1C(=NCc2ccco2)N[C@@H](c2cccc(F)c2)C(C(=O)OC)=C1C,-4,12,-11,7,1,-11
CSc1nncc(-c2ccc(F)cc2)n1,3,-5,3,-1,33*,-4
Cc1ccc(SCc2[nH]nc3c2C2(C(=O)Nc4ccc([N+](=O)[O-])cc42)C(C#N)=C(N)O3)cc1 (centres undefined),1,-5,25*,51*,2,-2
COc1cc(CNc2ncnc3c2ncn3[C@H]2CN(Cc3cc(OC)c(OC)c(OC)c3)C[C@@H](CO)O2)cc(OC)c1OC,-21,-12,2,22*,0,-1
O=C(N/N=C/c1ccccc1)c1ccc(N2CCCC2=O)cc1,-7,-1,-8,3,1,2
CCc1cccc(CC)c1N1C(=O)C2=C(SCCCS2)C1=O,7,12,-9,-13,34*,11
COc1ccc(Cl)cc1C(=O)NCC(c1ccco1)N1CCCC1 (centres undefined),4,1,-2,-8,1,-7
Cc1cccc(OCC(=O)O/N=C(\N)c2ccc(Br)cc2)c1,-3,6,0,-1,0,-1
Oc1ccc(N=Nc2ccc3c(c2)OCCO3)c2ncccc12,30*,36*,-35,-33,37*,28*
O=C(N/N=C/c1cn(-c2cccs2)nc1-c1ccccc1)c1ccccc1Br,10,-6,-6,-5,4,2
Cc1cccnc1CN1CCN(Cc2nc(C(c3ccccc3)c3ccccc3)no2)CC1,36*,9,-36,-55,1,-19
CCCCC(=O)NNC(=O)N1c2ccccc2Sc2ccccc21,-12,5,0,2,-1,-6
Brc1ccc(CN2CCCCCC2)cc1,1,6,4,4,1,-12
CC(OC(=O)C1CCCCC1)C(=O)Nc1ccc(S(N)(=O)=O)cc1 (centres undefined),-25,-11,1,22*,1,0
SMILES,CHRM4 antagonist,CHRM5 antagonist,CHRM5 PAM,CHRM4 PAM,CHRM4 agonist,CHRM5 agonist
COc1ccc(CCNc2ncnc3sccc23)cc1OC,40*,48*,-30,-24,21,6
Cc1ccnc(NC(=O)c2cccc(NC(=O)CC3SC(N4CCCCC4)=NC3=O)c2)c1 (centres undefined),10,-2,-2,-3,1,4
CCC(C)CN1C(=O)CN(S(C)(=O)=O)CC1(C)C(=O)NCc1ccccc1 (centres undefined),2,8,-4,8,3,1
OC(c1cccc(OCc2ccccc2)c1)c1nnc(-c2ccccc2)o1 (centres undefined),18,28*,-26,-13,14,1
Cc1cc(SCC(=O)N(C)CC(=O)Nc2ccc(F)cc2)nc2ccccc12,-5,-4,10,21*,4,2
C=CCNC(=O)Nc1ccc(Cl)cn1,-5,-1,1,21*,0,0
COc1ccc(CCC(C)NC2C3CC4CC(C3)CC2C4)cc1 (centres undefined),66*,21,-16,-34,7,-8
CCCCCc1c(-c2ccccc2OC)ncn1CCc1ccccc1OC,34*,32*,-23,-13,13,4
COc1ccccc1N1CCN(C(=O)c2cccc3c(=O)c(C)c(-c4ccccc4)oc23)CC1,-13,12,-19,-13,16,26*
CCOC(=O)c1ccc(NC(=S)NCC(O)c2ccccc2)cc1 (centres undefined),14,38*,-20,-18,23,8
CCCCNc1c(-c2ccc(SC(C)CC)c(OC)c2)nc2ccc(C)cn12 (centres undefined),55*,37*,-36,-12,16,-5
CC1CCCN(S(=O)(=O)c2ccc(CN3C(=O)c4cccnc4C3=O)cc2)C1 (centres undefined),-7,-13,4,6,2,-3
C[C@@H]1CN([C@@H](C)CO)C(=O)c2cccc(NC(=O)c3nc4ccccc4s3)c2O[C@@H]1CN(C)CC1CC1,-7,0,1,1,4,-1
COCCCNC(=O)N1c2ccccc2Sc2ccccc21,-2,-1,11,1,0,-14
C[C@@H]1CCCCO[C@H](CN(C)S(=O)(=O)c2cn(C)cn2)[C@@H](C)CN([C@H](C)CO)C(=O)c2cc(NC(=O)c3ccncc3)ccc2O1,-32,-16,6,18*,0,1
O=C1N2CCCc3cccc(c32)C12Nc1ccccc1S2 (centres undefined),7,24,0,9,1,-1
CCOC(=O)CSc1nc(C)nc2c1sc1nc(C)c(C(C)=O)c(-c3ccc(OC)cc3)c12,8,5,-1,20*,1,1
